Data published in ChEMBL document CHEMBL3414545, “Fused heterocycles bearing bridgehead nitrogen as potent HIV-1 NNRTIs. Part 4: design, synthesis and biological evaluation of novel imidazo[1,2-a]pyrazines” (Eur J Med Chem, 2015).
pEC50, pIC50: −log10 of the molar value. Where a name gives a salt, the structure may show the parent alone. Active and inactive are the calls of the source. The rule behind the calls is not given here.

Experiments:
[1] = system: Human immunodeficiency virus 2; experiment: Antiviral activity against HIV2 strain ROD infected in human MT4 cells assessed as reduction in virus-induced cytopathic effect at subtoxic concentration; type: functional, organism-based; conditions: ISOLATE ROD
Outline: (§1)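 Exponentially growing MT-4 cells were pelleted and resuspended at 6 × 10⁵ cells/mL, then infected with virus stock at 100–300 CCID₅₀. Compounds were added at infection as serial five-fold dilutions in triplicate wells, with untreated infected and mock-infected controls. Viability was read spectrophotometrically by MTT five days post-infection. EC₅₀ is the concentration giving 50% protection from viral cytopathic effect.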

[2] = Selectivity index, ratio of CC50 for mock-infected human MT4 cells to EC50 for HIV1 3B infected in human MT4 cells; type: toxicity, cell-based; conditions: mock-infected and infected with HIV1 3B, read-out: Selectivity Index
Outline: (§2)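 MT-4 cells resuspended at 6 × 10⁵ cells/mL, then infected with 100–300 CCID₅₀ of HIV-1 IIIB or RES056 or left mock-infected. Compound, in serial five-fold dilutions in triplicate wells, was added at the start. Viability was read by MTT after 5 days. EC₅₀ is 50% protection from viral cytopathicity, CC₅₀ is 50% viability loss in mock-infected cells, and SI is CC₅₀/EC₅₀.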

[3] = system: Human immunodeficiency virus 1; experiment: Antiviral activity against HIV1 3B infected in human MT4 cells assessed as reduction in virus-induced cytopathic effect after 5 days by MTT assay; type: functional, organism-based; conditions: Human immunodeficiency virus 1, 3B, MT4, 120 h; outline: as §1
[4] = Selectivity index, ratio of CC50 for mock-infected human MT4 cells to EC50 for HIV1 RES056 expressing reverse transcriptase K103N/Y181C double mutant; type: toxicity, cell-based; conditions: read-out: Selectivity Index; outline: as §2
[5] = biological target: Human immunodeficiency virus type 1 reverse transcriptase (Human immunodeficiency virus 1, UniProt Q72547); experiment: Inhibition of HIV1 reverse transcriptase assessed as reduction in biotin-labeled dUTP incorporation into DNA using poly(A) x oligo(dT)15 as template/primer after 1 hr by ELISA
Outline: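 Wild-type HIV-1 RT was assayed with a plate-bound homopolymer poly[A]·oligo[dT]₁₅ template/primer and biotin-dUTP, following the Roche RT kit protocol. Incorporated biotin-dUTP, a measure of RT activity, was quantified by ELISA. Percentage inhibition was calculated by formula, and IC₅₀ is the concentration inhibiting biotin-dUTP incorporation by 50%.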

[6] = system: Human immunodeficiency virus 1; experiment: Antiviral activity against HIV1 RES056 expressing reverse transcriptase K103N/Y181C double mutant infected in human MT4 cells assessed as reduction in virus-induced cytopathic effect after 5 days by MTT assay; type: functional, organism-based; conditions: Human immunodeficiency virus 1, RES056, MT4, 120 h; outline: as §2

| Compound | inhibition [1] | selectivity ratio [2] | pEC50 [3] | selectivity ratio [4] | pIC50 [5] | pEC50 [6] |
| --- | --- | --- | --- | --- | --- | --- |
| Cc1cc(Cl)cc(C)c1Oc1nc(Nc2ccc(C#N)cc2)cn2ccnc12 | inactive | 39 | 6.06 | < 1 | 5.96 | < 4.47 |
| Cc1cccc(C)c1Oc1nc(Nc2ccc(CC#N)cc2)cn2ccnc12 | inactive | < 1 | < 3.81 | < 1 | 5.24 | < 3.81 |
| Cc1cccc(C)c1Oc1nc(Nc2ccc(Cl)cc2)cn2ccnc12 | inactive | < 1 | < 4.24 | < 1 | 4.82 | < 4.24 |
| Cc1cc(Cl)cc(C)c1Oc1nc(Nc2ccc([N+](=O)[O-])cc2)cn2ccnc12 | inactive | 7 | 5.34 | < 1 | 5.89 | < 4.48 |
| Cc1cc(C#N)cc(C)c1Oc1nc(Nc2ccc(Cl)cc2)cn2ccnc12 | inactive | < 1 | < 4.89 |  | 5.26 |  |
| O=c1[nH]cnc2c1ncn2[C@H]1CC[C@@H](CO)O1 [DIDANOSINE] |  | > 9 |  |  |  |  |
| Cc1cc(C)c(Oc2nc(Nc3ccc(C#N)cc3)cn3ccnc23)c(C)c1 | inactive | 126 | 6.59 | < 1 | 6.40 | < 4.48 |
| Cc1ccnc2c1NC(=O)c1cccnc1N2C1CC1 [NEVIRAPINE] |  |  |  |  |  | ≤ 5.12 |
| CC(C)Nc1cccnc1N1CCN(C(=O)c2cc3cc(NS(C)(=O)=O)ccc3[nH]2)CC1 [DELAVIRDINE MESYLATE] |  | > 67 |  | 1 |  | < 4.44 |
| Cc1cc(Br)cc(C)c1Oc1nc(Nc2ccc(C#N)cc2)cn2ccnc12 | inactive | 28 | 6.01 | < 1 | 6.39 | < 4.55 |
| Cc1cc(C)c(Oc2nc(Nc3ccc(CC#N)cc3)cn3ccnc23)c(C)c1 | inactive | 13 | 5.04 | < 1 | 6.44 | < 3.93 |
| Nc1ccn([C@@H]2CS[C@H](CO)O2)c(=O)n1 [LAMIVUDINE] |  | > 39 |  |  |  |  |
| N#Cc1ccc(Nc2cn3ccnc3c(Oc3c(F)cc(F)cc3F)n2)cc1 | inactive | 5 | 5.14 | < 1 | 6.33 | < 4.42 |
| Cc1cn([C@H]2C[C@H](N=[N+]=[N-])[C@@H](CO)O2)c(=O)[nH]c1=O [ZIDOVUDINE] |  | > 13100 |  | > 9150 |  | 8.00 |
| O=[N+]([O-])c1ccc(Nc2cn3ccnc3c(Oc3c(F)cc(F)cc3F)n2)cc1 | inactive | < 1 | < 4.55 | < 1 | 4.96 | < 4.55 |
| Cc1cc(C#N)cc(C)c1Oc1nc(Nc2ccc(C#N)cc2)cn2ccnc12 | inactive | ≥ 224 | 6.49 | 1 | 6.59 | < 4.14 |
| Cc1cc(C)c(Oc2nc(Nc3ccc(Cl)cc3)cn3ccnc23)c(C)c1 | inactive | < 1 | < 4.92 | < 1 | 5.23 | < 4.92 |
| Cc1cc(C#N)cc(C)c1Oc1nc(Nc2ccc(CC#N)cc2)cn2ccnc12 | inactive | 15 | 4.72 | < 1 | 6.77 | < 3.55 |
| Cc1cccc(C)c1Oc1nc(Nc2ccc(C#N)cc2)cn2ccnc12 | inactive | 5 | 5.19 | < 1 | 6.09 | < 4.49 |
| Cc1cc(C#N)cc(C)c1Oc1nc(Nc2ccc(C#N)cc2)nc2[nH]ccc12 |  |  | 9.05 |  |  |  |
| Cc1cc(C#N)cc(C)c1Oc1nc(Nc2ccc(C#N)cc2)nc(N)c1Br [ETRAVIRINE] |  |  | 8.40 |  |  | 7.70 |
| Cc1cc(Br)cc(C)c1Oc1nc(Nc2ccc([N+](=O)[O-])cc2)cn2ccnc12 | inactive | 7 | 5.40 | < 1 | 5.39 | < 4.55 |
| Cc1cc(C#N)cc(C)c1Oc1nc(Nc2ccc([N+](=O)[O-])cc2)cn2ccnc12 | inactive | 13 | 5.64 | < 1 | 4.85 | < 4.54 |
| Cc1cccc(C)c1Oc1nc(Nc2ccc([N+](=O)[O-])cc2)cn2ccnc12 | inactive | < 1 | < 5.28 |  | 3.48 |  |
| Cc1cc(C)c(Oc2nc(Nc3ccc([N+](=O)[O-])cc3)cn3ccnc23)c(C)c1 | inactive | 25 | 5.89 | < 1 | 5.33 | < 4.47 |
